Columns and labels:
Homo sapiens [1] = species: Homo sapiens; assay: Selectivity ratio of Ki for adrenergic beta2 receptor Ki for adrenergic beta-3 receptor
Homo sapiens [2] = species: Homo sapiens; assay: Selectivity ratio of Ki for human adrenergic beta-1 receptor to Ki for human adrenergic beta-3 receptor
[3] = molecular target: T1, Beta-3 adrenergic receptor (Homo sapiens, UniProt P13945); assay: Intrinsic activity at human cloned adrenergic beta3 receptor expressed in CHO cells assessed as cAMP accumulation relative to isoproterenol; assay type: functional, cell-based
Target sequence in this assay (P13945 whole entry, looked up): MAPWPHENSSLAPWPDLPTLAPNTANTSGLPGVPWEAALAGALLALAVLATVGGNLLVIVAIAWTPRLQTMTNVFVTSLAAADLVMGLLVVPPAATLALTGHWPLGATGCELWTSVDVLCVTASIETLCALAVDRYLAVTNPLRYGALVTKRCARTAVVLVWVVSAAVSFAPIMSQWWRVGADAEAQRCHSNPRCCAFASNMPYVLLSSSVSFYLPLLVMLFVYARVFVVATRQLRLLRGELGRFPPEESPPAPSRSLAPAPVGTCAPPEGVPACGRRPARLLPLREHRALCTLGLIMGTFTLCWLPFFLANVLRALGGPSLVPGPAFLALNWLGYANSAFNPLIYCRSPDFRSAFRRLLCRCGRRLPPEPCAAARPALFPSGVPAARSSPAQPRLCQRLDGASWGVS

[4] = molecular target: T1, Beta-3 adrenergic receptor; assay: Displacement of [125I]iodocyanopindolol from cloned human adrenergic beta-3 receptor expressed in CHO cells; assay type: cell-based
Target sequence in this assay (P13945 whole entry): as the sequence (P13945 whole entry, looked up) above

[5] = molecular target: Beta-1 adrenergic receptor (Homo sapiens, UniProt P08588); assay: Displacement of [125I]iodocyanopindolol from human cloned adrenergic beta-1 receptor expressed in CHO cells; assay type: cell-based
Sequence of Beta-1 adrenergic receptor (P08588 whole entry): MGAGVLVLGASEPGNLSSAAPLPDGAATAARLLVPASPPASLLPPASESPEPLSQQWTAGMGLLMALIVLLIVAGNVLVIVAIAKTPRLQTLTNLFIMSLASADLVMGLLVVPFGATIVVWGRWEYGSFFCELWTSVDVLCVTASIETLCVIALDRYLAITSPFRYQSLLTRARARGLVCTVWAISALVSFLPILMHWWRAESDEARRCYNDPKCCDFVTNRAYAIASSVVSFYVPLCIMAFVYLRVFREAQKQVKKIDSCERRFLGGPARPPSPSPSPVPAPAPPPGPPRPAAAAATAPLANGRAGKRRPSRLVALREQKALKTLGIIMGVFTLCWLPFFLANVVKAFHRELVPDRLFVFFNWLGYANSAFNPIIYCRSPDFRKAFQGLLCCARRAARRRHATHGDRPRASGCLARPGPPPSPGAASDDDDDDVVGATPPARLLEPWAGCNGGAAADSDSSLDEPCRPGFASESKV

[6] = molecular target: Beta-2 adrenergic receptor (Homo sapiens, UniProt P07550); assay: Displacement of [125I]iodocyanopindolol from human cloned adrenergic beta-2 receptor expressed in CHO cells; assay type: cell-based
Sequence of Beta-2 adrenergic receptor (P07550 whole entry): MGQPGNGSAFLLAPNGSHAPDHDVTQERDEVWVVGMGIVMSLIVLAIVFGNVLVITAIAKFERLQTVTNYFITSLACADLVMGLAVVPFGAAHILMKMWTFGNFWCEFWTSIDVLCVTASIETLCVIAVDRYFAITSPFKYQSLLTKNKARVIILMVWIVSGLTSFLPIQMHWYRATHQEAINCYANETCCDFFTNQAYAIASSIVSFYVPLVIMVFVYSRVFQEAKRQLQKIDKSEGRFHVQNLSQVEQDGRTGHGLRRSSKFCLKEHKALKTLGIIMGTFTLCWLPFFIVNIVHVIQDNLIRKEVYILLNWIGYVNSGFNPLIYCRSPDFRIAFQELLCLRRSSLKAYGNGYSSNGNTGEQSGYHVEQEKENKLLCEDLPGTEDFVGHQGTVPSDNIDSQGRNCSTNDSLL

African green monkey [7] = assay: Effect on African green monkey assessed as change in free fatty acid level at 0.1 mg/kg, iv; assay type: functional, Chlorocebus sabaeus
Method in brief: (§1)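 Single iv dose given to ketamine-sedated African green monkeys, either 0.1 or 0.5 mg/kg as the line states. Three read-outs were recorded after dosing: change in serum free fatty acids (β3 lipolysis), change in serum K+ (a decrease is β2-mediated) and change in heart rate (β1/β2 tachycardia). Changes were tested for significance at P < 0.05.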

African green monkey [8] = assay: Ratio of effect on tachycardia to ED50 for lipolysis in African green monkey; assay type: functional, Chlorocebus sabaeus
Method in brief: (§2)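 Compounds were given iv to ketamine-sedated African green monkeys across a range of doses. Lipolysis ED50 (mg/kg) came from the rise in serum free fatty acids. Onset doses were the lowest doses giving a statistically significant rise in heart rate (β1) or fall in serum K+ (β2). Each margin is the onset dose divided by the lipolysis ED50.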

African green monkey [9] = assay: Effect on potassium levels in African green monkey serum at 0.1 mg/kg, iv; assay type: functional, Chlorocebus sabaeus; parameters: unit not given beside the values; method in brief: as §1
African green monkey [10] = assay: Ratio of serum potassium concentration to ED50 for lipolysis in African green monkey; assay type: functional, Chlorocebus sabaeus; method in brief: as §2
African green monkey [11] = assay: Effect on lipolysis in iv dosed African green monkey; assay type: functional; details: Chlorocebus sabaeus; method in brief: as §2
African green monkey [12] = assay: Effect on tachycardia in African green monkey assessed as change in heart rate at 0.1 mg/kg, iv; assay type: functional, Chlorocebus sabaeus; method in brief: as §1
[13] = molecular target: Beta-1 adrenergic receptor (Cavia porcellus) (UniProt B0FL73); assay: Intrinsic activity at adrenergic beta-1 receptor in spontaneously beating guinea pig atria assessed as acceleration in contraction relative to isoproterenol
Sequence of Beta-1 adrenergic receptor (Cavia porcellus) (B0FL73 1-467): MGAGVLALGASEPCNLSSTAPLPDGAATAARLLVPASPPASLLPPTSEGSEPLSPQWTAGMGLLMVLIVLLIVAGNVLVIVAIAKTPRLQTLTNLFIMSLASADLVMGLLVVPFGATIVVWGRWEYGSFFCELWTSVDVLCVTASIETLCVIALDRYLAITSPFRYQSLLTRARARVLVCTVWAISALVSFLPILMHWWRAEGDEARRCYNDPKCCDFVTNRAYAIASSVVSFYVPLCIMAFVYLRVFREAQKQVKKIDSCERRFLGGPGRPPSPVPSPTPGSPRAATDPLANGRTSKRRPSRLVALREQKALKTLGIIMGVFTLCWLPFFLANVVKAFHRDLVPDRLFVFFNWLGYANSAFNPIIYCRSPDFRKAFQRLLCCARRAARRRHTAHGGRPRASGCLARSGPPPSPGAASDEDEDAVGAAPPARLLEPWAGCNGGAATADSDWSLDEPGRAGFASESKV

Compound | Ratio Ki (Homo sapiens [1]) | Ratio Ki (Homo sapiens [2]) | Intrinsic activity [3] [%] | Ki [4] [nM] | Ki [5] [nM] | Ki [6] [nM] | also measured
CS(=O)(=O)Nc1cc(OC[C@@H](O)CN[C@H](Cc2ccccc2)c2ccc(OC(F)F)cc2)ccc1O | 7 | 66 | 48 | 5 | – | – | –
CS(=O)(=O)Nc1cc(OC[C@@H](O)CN)ccc1O | 0.04 | 0.08 | 47 | 15000 | – | – | –
CS(=O)(=O)Nc1c(O)ccc([C@@H](O)CN[C@H](Cc2ccccc2)c2ccc(OC(F)F)cc2)c1F | – | – | 77 | 270 | – | – | –
COc1ccc([C@H](CCc2cccc(Cl)c2)NC[C@H](O)Cc2ccc(O)c(NS(C)(=O)=O)c2)cc1OC | 1 | 14 | 57 | 29 | 420 | 26 | –
COc1ccc([C@H](CCc2ccccc2Cl)NC[C@H](O)Cc2ccc(O)c(NS(C)(=O)=O)c2)cc1OC | 8 | 39 | 73 | 7 | 270 | 57 | –
CS(=O)(=O)Nc1cc([C@@H](O)CN[C@H](Cc2ccccc2)c2ccc(OC(F)F)cc2)ccc1O | – | – | 107 | – | – | – | Activity (African green monkey [7]): 1.05; Ratio (African green monkey [8]): 3; Activity (African green monkey [9]): 0.08; Ratio (African green monkey [10]): >25; ED50 (African green monkey [11]): 0.03 mg/kg; Activity (African green monkey [12]): 26
CS(=O)(=O)Nc1cc([C@@H](O)CN)ccc1O | – | – | 93 | 17000 | – | – | –
CS(=O)(=O)Nc1cc(C[C@H](O)CN[C@H](Cc2ccccc2)c2ccc(OC(F)F)c(OC(F)F)c2)ccc1O | – | – | 60 | 19 | 690 | 102 | Intrinsic activity [13]: 0%
COc1ccc(CCNCC(O)Cc2ccc(O)c(NS(C)(=O)=O)c2)cc1OC (stereo not drawn) | 0.1 | 0.6 | 35 | 7300 | – | – | –
COc1ccc(CNC[C@H](O)COc2ccc(O)c(NS(C)(=O)=O)c2)cc1 | 0.4 | 3 | 46 | 360 | – | – | –
CS(=O)(=O)Nc1c(O)ccc([C@@H](O)CN)c1F | – | – | 0 | 120000 | – | – | –
COc1ccc([C@@H](Cc2ccccc2)NC[C@@H](O)Cc2ccc(O)c(NS(C)(=O)=O)c2)cc1 | – | – | 65 | 53 | 6000 | 510 | –
COc1ccc([C@H](NC[C@H](O)c2ccc(O)c(NS(C)(=O)=O)c2F)C(=O)Nc2ccccc2)cc1 | – | – | 58 | – | – | – | –
COc1ccc([C@@H](Cc2ccccc2)NC[C@H](O)Cc2ccc(O)c(NS(C)(=O)=O)c2)cc1OC | – | – | 43 | 25 | > 10000 | 1500 | Intrinsic activity [13]: 0%
COc1cccc([C@@H](Cc2ccccc2)NC[C@@H](O)Cc2ccc(O)c(NS(C)(=O)=O)c2)c1 | – | – | 44 | 110 | 3600 | 350 | –
CCOP(=O)(OCC)c1ccc(NC(=O)[C@@](C)(NC[C@H](O)c2ccc(O)c(NS(C)(=O)=O)c2)c2ccc(OC)cc2)cc1 | – | – | – | – | – | – | Ratio (African green monkey [8]): >25; Ratio (African green monkey [10]): >25; ED50 (African green monkey [11]): 0.1 mg/kg
CS(=O)(=O)Nc1cc(C[C@H](O)CNC(c2ccc(OC(F)F)cc2)c2ccc(OC(F)F)cc2)ccc1O | 0.6 | 3 | 60 | 340 | – | – | –
COc1ccc([C@H](Cc2ccccc2)NC[C@@H](O)Cc2ccc(O)c(NS(C)(=O)=O)c2)cc1OC | – | – | 62 | 9 | 560 | 24 | Intrinsic activity [13]: 75%
COc1ccc([C@H](CCc2ccccc2)NC[C@H](O)Cc2ccc(O)c(NS(C)(=O)=O)c2)cc1OC | 43 | 111 | 84 | 9 | 1000 | 390 | Activity (African green monkey [7]): 0.95; Activity (African green monkey [9]): -0.25; Activity (African green monkey [12]): 29
COc1ccc([C@@H](Cc2ccc(Cl)cc2)NC[C@@H](O)Cc2ccc(O)c(NS(C)(=O)=O)c2)cc1OC | 6 | 24 | 68 | 24 | – | – | –
COc1ccc(CNC[C@H](O)CCc2ccc(O)c(NS(C)(=O)=O)c2)cc1 | 1 | 1 | 42 | 3700 | – | – | –

Compound | Ratio Ki (Homo sapiens [1]) | Ratio Ki (Homo sapiens [2]) | Intrinsic activity [3] [%] | Ki [4] [nM] | Ki [5] [nM] | Ki [6] [nM] | also measured
CS(=O)(=O)Nc1cc([C@@H](O)CNC(c2ccc(OC(F)F)cc2)c2ccc(OC(F)F)cc2)ccc1O | – | – | – | – | – | – | Ratio (African green monkey [8]): 6; Ratio (African green monkey [10]): >60; ED50 (African green monkey [11]): 0.08 mg/kg
COc1ccc(C(C)(C)NC[C@H](O)c2ccc(O)c(NS(C)(=O)=O)c2)cc1 | – | – | 86 | 7 | – | – | –
COc1ccc([C@@H](Cc2ccccc2Cl)NC[C@@H](O)Cc2ccc(O)c(NS(C)(=O)=O)c2)cc1OC | 13 | 58 | 65 | 7 | – | – | –
COc1ccc(CNCC(O)Cc2ccc(O)c(NS(C)(=O)=O)c2)cc1 (stereo not drawn) | 0.3 | 2 | 50 | 1100 | – | – | –
CS(=O)(=O)Nc1cc(C[C@H](O)CN[C@H](Cc2ccccc2)c2ccc(Cl)c(Cl)c2)ccc1O | – | – | 70 | 133 | 1500 | 38 | –
COc1ccc([C@@H](Cc2ccccc2)NC[C@@H](O)Cc2ccc(O)c(NS(C)(=O)=O)c2)cc1O | – | – | 70 | 8 | 3200 | 1070 | –
COc1ccc([C@@H](Cc2ccccc2)NC[C@H](O)COc2ccc(O)c(NS(C)(=O)=O)c2)cc1OC | 15 | 120 | 67 | 3 | – | – | –
COc1ccc([C@@H](Cc2ccccc2)NC[C@H](O)CCc2ccc(O)c(NS(C)(=O)=O)c2)cc1OC | 27 | 112 | 60 | 160 | – | – | –
COc1ccc([C@H](Cc2ccccc2)NC[C@H](O)Cc2ccc(O)c(NS(C)(=O)=O)c2)cc1OC | – | – | 70 | 150 | 47000 | 820 | Intrinsic activity [13]: 48%
COc1ccc(CC(Cc2ccc(OC)c(OC)c2)NC[C@@H](O)Cc2ccc(O)c(NS(C)(=O)=O)c2)cc1OC | 0.2 | 3 | 75 | 170 | – | – | –
COc1cccc([C@@H](Cc2ccccc2)NC[C@H](O)Cc2ccc(O)c(NS(C)(=O)=O)c2)c1 | – | – | 27 | 1100 | > 10000 | 2700 | Intrinsic activity [13]: 0%
COc1ccc([C@@H](Cc2ccccc2)NC[C@H](O)Cc2ccc(O)c(NS(C)(=O)=O)c2)cc1 | – | – | 30 | 460 | > 10000 | 3100 | Intrinsic activity [13]: 0%
CS(=O)(=O)Nc1cc(C[C@@H](O)CN[C@@H](CCc2ccccc2)c2ccc(OC(F)F)c(OC(F)F)c2)ccc1O | 1 | 8 | 86 | 59 | 490 | 71 | –
COc1ccc([C@H](NC[C@H](O)c2ccc(O)c(NS(C)(=O)=O)c2)C(=O)Nc2ccccc2)cc1 (stereo in doubt; 1a) | – | – | 119 | – | – | – | –
COc1ccc(C(C)(C)NC[C@H](O)c2ccc(O)c(NS(C)(=O)=O)c2F)cc1 | – | – | 88 | 200 | – | – | –
COc1ccc([C@H](CCc2ccccc2)NC[C@H](O)Cc2ccc(O)c(NS(C)(=O)=O)c2)cc1 | 9 | 24 | 93 | 31 | 730 | 280 | –
CS(=O)(=O)Nc1cc(CC[C@@H](O)CN[C@H](Cc2ccccc2)c2ccc(OC(F)F)cc2)ccc1O | 7 | 38 | 40 | 880 | – | – | –
COc1ccc([C@@H](Cc2cccc(Cl)c2)NC[C@@H](O)Cc2ccc(O)c(NS(C)(=O)=O)c2)cc1OC | 13 | 52 | 68 | 6 | – | – | Activity (African green monkey [7]): 0.92; Activity (African green monkey [9]): -0.55; Activity (African green monkey [12]): 6
COc1ccc([C@H](CCc2ccc(Cl)cc2)NC[C@H](O)Cc2ccc(O)c(NS(C)(=O)=O)c2)cc1OC | 10 | 88 | 89 | 12 | 1050 | 120 | Activity (African green monkey [7]): 0.87; Activity (African green monkey [9]): -0.32; Activity (African green monkey [12]): 32
COc1cccc([C@H](CCc2ccccc2)NC[C@H](O)Cc2ccc(O)c(NS(C)(=O)=O)c2)c1 | 0.5 | 1 | 44 | 390 | 570 | 200 | –

Reference: ChEMBL document CHEMBL1140016, “Arylpropanolamines: selective beta3 agonists arising from strategies to mitigate phase I metabolic transformations” (Bioorg Med Chem Lett, 2007)
